One may read the viability as a read-out of living cells in per cent, often relative to untreated cells. In general, inhibition refers to the drop in the measured response relative to a control, in per cent.

Calls of active or inactive are those of the source.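 The calls were made as follows, unless noted: active = viability loss from added drug above about 55%, and viability with drug at most 40%, in both replicates (limit read from the data, passing the limit was not always enough); inconclusive = both conditions met in only one replicate; inactive = neither replicate meets both conditions.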

Assay [1] in a line: Her2 expression decrease, cell viability multiplex – SKBR3 breast tumor cells, AlphaScreen, ATP viability, primary screen (AID 461;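 active = Her2 level under about 52% in both replicate screens, with viability over 70% of control, limit read from the data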;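 as to Her2 level: lower value means less Her2 protein in the cells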;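 as to viability: percent of carrier control wells set as 100% viability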). The following applies: SKBR3 Her2 protein level, 18-24 h, measured here: SKBR3 viability, ATP luminescence, at 10 µM. Background: Alpha assays give light when donor and acceptor beads are brought close together.
Assay [2] has as its target Receptor tyrosine-protein kinase erbB-2 (Homo sapiens) (UniProt P04626). The assay is described as above. The following applies: 18-24 h, at 10 µM, stronger effect = lower value.
Assay [3] is described as follows: reduced viability of SK-BR-3 breast cancer cells – cell-based, 24 h, human, pilot screen (AID 572;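 active = viability at or below 10% of carrier control in both of two separate runs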;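 also: compound exposure lasted between 18 and 24 h rather than exactly 24 h; 100% = carrier-treated control wells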). Particulars: SK-BR-3 viability, CellTiter-Glo luminescence, at 10 µM, stronger effect = lower value. For orientation: ATP-based viability assays read luminescence as a measure of living cells.
A short description of assay [4]: HUVEC growth inhibition – cell-based, human, primary screen (AID 575;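 active = viability at or below 30% in both replicate assays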;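 also: 100% = median of untreated cell wells with 0.1% DMSO on each plate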). Particulars: HUVEC proliferation, CellTiter-Glo luminescence, 72 h; at 10 µM; stronger effect = lower value. An outline of the steps:
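System: primary human umbilical vein endothelial cells; Quantity: 1250 endothelial cells in each well; Buffer or medium: supplemented EBM, 2% fetal bovine serum; Doses: one dose, 10 µM final, 0.1% DMSO; Incubation: 72 h compound incubation; Technique: ATP-based CellTiter-Glo luminescent read; Evaluation: percent of median DMSO-control luminescence; Controls: vehicle and MePR control wells.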

The nature of assay [5]: H69AR cell proliferation blockers – human, duplicate replicates, primary screen (AID 580;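 active = viability at or under a set limit in both replicates, limit being median viability minus 3 SD, cut at about 48% in these data, passing the limit was not always enough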;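 also: 100% = mean luminescence of untreated wells and 0% = no signal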). Particulars: H69AR lung tumor cells viability, ATP luminescence, 72 h; at 10 µM; stronger effect = lower value.
The nature of assay [6]: MRP1 drug-resistance reversers in H69AR cells – cell-based, doxorubicin co-treatment, pilot screen (AID 601). The following applies: CellTiter-Glo, 72 h, at 10 µM; for differential viability (reversal): stronger effect = higher value.
Assay [7] can be described thus: yeast transport mutant growth inhibition pilot in 384-well plates, post-Golgi transport modulator project (AID 636; in the data active = inhibition above about 31%). The following applies: absorbance 615 nm, about 18 h, stronger effect = higher value.
Assay [8] in a line: growth suppression of yeast trafficking mutant, preliminary HTS, modulators of trafficking downstream of Golgi apparatus project, 1536-format plate, OD 615 nm (AID 637; in the data active = inhibition above about 30%). The following applies: yeast transport mutant growth, absorbance 615 nm, 18 h; stronger effect = higher value.
Where [9] appears, read: H69AR cells + 2 uM doxorubicin, measured here: viability with 2 uM doxorubicin, stronger effect = lower value.
Setting [10] is: H69AR cells, compound alone cytotoxicity.

Chain of Receptor tyrosine-protein kinase erbB-2 (Homo sapiens) (P04626 whole entry, looked up): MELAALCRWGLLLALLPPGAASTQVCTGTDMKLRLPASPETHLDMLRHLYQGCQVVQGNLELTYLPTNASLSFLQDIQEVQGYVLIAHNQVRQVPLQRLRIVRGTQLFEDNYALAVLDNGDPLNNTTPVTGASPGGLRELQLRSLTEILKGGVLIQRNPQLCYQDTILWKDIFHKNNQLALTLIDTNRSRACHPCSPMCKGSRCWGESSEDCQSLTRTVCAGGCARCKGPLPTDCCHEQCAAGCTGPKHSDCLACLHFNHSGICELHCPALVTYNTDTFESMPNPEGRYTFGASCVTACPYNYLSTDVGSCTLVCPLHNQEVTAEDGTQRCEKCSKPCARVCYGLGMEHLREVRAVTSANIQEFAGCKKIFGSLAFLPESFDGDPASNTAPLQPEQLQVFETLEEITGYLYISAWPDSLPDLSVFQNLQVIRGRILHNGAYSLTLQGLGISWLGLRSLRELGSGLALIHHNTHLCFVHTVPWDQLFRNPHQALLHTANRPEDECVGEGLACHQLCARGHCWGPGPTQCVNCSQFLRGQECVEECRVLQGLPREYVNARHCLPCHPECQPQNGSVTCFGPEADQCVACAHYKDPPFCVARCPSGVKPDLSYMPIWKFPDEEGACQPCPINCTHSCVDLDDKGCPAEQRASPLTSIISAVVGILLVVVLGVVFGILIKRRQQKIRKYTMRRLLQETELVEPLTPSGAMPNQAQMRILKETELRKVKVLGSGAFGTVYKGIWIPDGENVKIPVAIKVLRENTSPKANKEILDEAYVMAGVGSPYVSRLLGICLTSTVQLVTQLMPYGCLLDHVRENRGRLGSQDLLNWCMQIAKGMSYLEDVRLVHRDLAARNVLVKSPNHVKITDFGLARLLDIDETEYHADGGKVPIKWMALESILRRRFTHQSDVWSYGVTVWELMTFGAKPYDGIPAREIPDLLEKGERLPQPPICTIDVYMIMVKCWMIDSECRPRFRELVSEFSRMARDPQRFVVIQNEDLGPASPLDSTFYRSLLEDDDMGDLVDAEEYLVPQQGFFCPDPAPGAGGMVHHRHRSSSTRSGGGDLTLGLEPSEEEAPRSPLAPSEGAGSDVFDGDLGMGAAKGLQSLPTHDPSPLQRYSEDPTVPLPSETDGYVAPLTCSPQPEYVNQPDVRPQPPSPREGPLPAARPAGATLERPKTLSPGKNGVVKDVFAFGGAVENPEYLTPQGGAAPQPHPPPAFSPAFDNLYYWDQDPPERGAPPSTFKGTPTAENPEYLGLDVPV

For `CCN1CCCC1CNC(=O)CS(=O)(=O)Cc1nc(-c2ccccc2C)oc1C` (stereo not given), the viability in assay [1] is 97%; in assay [3], 97% (inactive); in assay [4], 83% (inactive); in assay [5], 88.1% (inactive); in assay [6] (setting [9]), 88.1%; in assay [6] (setting [10]) it was 88.1%. The Her2 level in assay [2] is 92.5% (inactive). In addition, the differential viability (reversal) in assay [6] (H69AR cells + 2 uM doxorubicin) is 0.015% (inactive). For the same molecule, the results for the inhibition in assay [7] and in assay [8] were -3.6% (inactive) and 1.64% (inactive), respectively.
In the case of `Cn1c(=O)oc2cc(S(=O)(=O)N3CCC(C(=O)Nc4ccc(OC(F)(F)F)cc4)CC3)ccc21`, the viability is 137% in assay [1]; 137% (inactive) in assay [3]; 91.4% (inactive) in assay [4]; 33% (active) in assay [5]; 37.5% in assay [6] (setting [9]); 33% in assay [6] (setting [10]). For the same molecule, in assay [2], the Her2 level was 98.5% (inactive). In addition, the differential viability (reversal) in assay [6] (H69AR cells + 2 uM doxorubicin) was -4.57% (inactive). Besides, the inhibition in assay [7] was -5.92% (inactive); in assay [8], 0.18% (inactive).
Regarding `Cc1cc(OCC(=O)N2CCCC2)cc(C)c1Cl`, the viability is 102% in assay [1]; 102% (inactive) in assay [3]; 101% (inactive) in assay [4]; 89.6% (inactive) in assay [5]; 73.5% in assay [6] (setting [9]); 89.6% in assay [6] (setting [10]). Further, the Her2 level in assay [2] is 96% (inactive). Besides, the differential viability (reversal) in assay [6] (H69AR cells + 2 uM doxorubicin) is 16.1% (inactive). Moreover, the results for the inhibition in assay [7] and in assay [8] were -6.8% (inactive) and -0.33% (inactive), respectively.
For the molecule `O=C(COC(=O)C12CC3CC(CC(O)(C3)C1)C2)N1CCN(S(=O)(=O)c2ccc(Cl)cc2)CC1`, the viability in assay [1] was 87.5%; in assay [3] it was 87.5% (inactive); in assay [4], 107% (inactive); in assay [5], 83.6% (inactive); in assay [6] (setting [9]) it was 91.3%; in assay [6] (setting [10]), 83.6%. In assay [2], the Her2 level was 85.5% (inactive). Further, the differential viability (reversal) in assay [6] (H69AR cells + 2 uM doxorubicin) was -7.7% (inactive). The inhibition in assay [7] is -3.33% (inactive); in assay [8], -4.17% (inactive).
For the molecule `c1ccc(N2CCN(Cc3ccnc4ccccc34)CC2)cc1`, the viability in assay [1] was 98%; in assay [3], 98% (inactive); in assay [4] it was 71.2% (inactive); in assay [5], 72.4% (inactive); in assay [6] (setting [9]), 93.5%; in assay [6] (setting [10]), 72.4%. In addition, the Her2 level in assay [2] is 81.5% (inactive). Moreover, the differential viability (reversal) in assay [6] (H69AR cells + 2 uM doxorubicin) is -21.1% (inactive). Further, the inhibition was -6.22% (inactive) in assay [7] and -0.82% (inactive) in assay [8].
For `Cc1c(C(=O)O)c(-c2ccccc2)nn1-c1ccccc1`, the viability in assay [1] is 103%; in assay [3], 103% (inactive); in assay [4], 96.9% (inactive); in assay [5], 92.1% (inactive); in assay [6] (setting [9]) it was 87.5%; in assay [6] (setting [10]), 92.1%. Besides, the Her2 level in assay [2] was 104% (inactive). Also, the differential viability (reversal) in assay [6] (H69AR cells + 2 uM doxorubicin) is 4.64% (inactive). Further, the inhibition in assay [7] was -2.99% (inactive); in assay [8], -2.3% (inactive).
With `FC(F)(F)c1cc(-c2ccco2)nc(N2CCOCC2)n1`, the viability in assay [1] was 86%; in assay [3], 86% (inactive); in assay [4], 69.1% (inactive); in assay [5] it was 92.4% (inactive); in assay [6] (setting [9]), 73.8%; in assay [6] (setting [10]) it was 92.4%. The Her2 level in assay [2] is 80.5% (inactive). The differential viability (reversal) in assay [6] (H69AR cells + 2 uM doxorubicin) was 18.6% (inactive). In addition, the inhibition in assay [7] was -6.93% (inactive); in assay [8], 7.21% (inactive).
As for `COc1ccccc1OCC(=O)NCC1CCCCC1`, the viability in assay [1] is 94.5%; in assay [3], 94.5% (inactive); in assay [4], 93.2% (inactive); in assay [5], 109% (inactive); in assay [6] (setting [9]), 85.2%; in assay [6] (setting [10]), 109%. In assay [2], the Her2 level is 114% (inactive). Moreover, the differential viability (reversal) in assay [6] (H69AR cells + 2 uM doxorubicin) is 23.4% (inactive). Further, the values for the inhibition in assay [7] and in assay [8] were -3.29% (inactive) and -9.33% (inactive), respectively.
Take `Cc1ccc(OC(=O)CCC(=O)OCCCC(F)(F)C(F)(F)F)cc1`: the viability in assay [1] is 102%; in assay [3], 102% (inactive); in assay [4] it was 91.2% (inactive); in assay [5], 94.3% (inactive); in assay [6] (setting [9]), 90.5%; in assay [6] (setting [10]) it was 94.3%. Also, the Her2 level in assay [2] is 104% (inactive). The differential viability (reversal) in assay [6] (H69AR cells + 2 uM doxorubicin) is 3.79% (inactive). The inhibition in assay [7] is -1.76% (inactive); in assay [8], -1.64% (inactive).
For `CC(C)Cn1c(CN(Cc2ccccc2)Cc2ccccc2)nc2c1c(=O)n(C)c(=O)n2C`, the viability in assay [1] is 85.5%; in assay [3] it was 85.5% (inactive); in assay [4], 54.8% (inactive); in assay [5], 90.1% (inactive); in assay [6] (setting [9]) it was 88.9%; in assay [6] (setting [10]), 90.1%. Moreover, the Her2 level in assay [2] was 86.5% (inactive). For the same molecule, in assay [6] (H69AR cells + 2 uM doxorubicin), the differential viability (reversal) was 1.2% (inactive). Also, the figures for the inhibition in assay [7] and in assay [8] were -1.47% (inactive) and 3.93% (inactive), respectively.
On to `CCc1ccc(N2CC(C(=O)OCC(=O)Nc3cc(C)on3)CC2=O)cc1` (stereo not given), for which the viability in assay [1] is 94%; in assay [3] it was 94% (inactive); in assay [4], 107% (inactive); in assay [5], 110% (inactive); in assay [6] (setting [9]) it was 99.2%; in assay [6] (setting [10]), 110%. Also, in assay [2], the Her2 level was 92% (inactive). In assay [6] (H69AR cells + 2 uM doxorubicin), the differential viability (reversal) is 11.1% (inactive). In addition, the inhibition in assay [7] is 0.9% (inactive); in assay [8], -3.83% (inactive).
On to `C=CCNC(=O)CSc1ccc(Cl)cc1`, for which the viability in assay [1] was 88.5%; in assay [3] it was 88.5% (inactive); in assay [4] it was 109% (inactive); in assay [5], 81.4% (inactive); in assay [6] (setting [9]), 88.8%; in assay [6] (setting [10]), 81.4%. Moreover, in assay [2], the Her2 level is 106% (inactive). Also, the differential viability (reversal) in assay [6] (H69AR cells + 2 uM doxorubicin) is -7.45% (inactive). Besides, the inhibition is -4.21% (inactive) in assay [7] and 3.11% (inactive) in assay [8].
With `CC1=C(C(N)=O)C(c2cccnc2)n2nc(SCc3ccccc3Cl)nc2N1` (stereo not given), the viability in assay [1] was 79%; in assay [3], 79% (inactive); in assay [4], 87.6% (inactive); in assay [5], 98.7% (inactive); in assay [6] (setting [9]) it was 84%; in assay [6] (setting [10]), 98.7%. In addition, the Her2 level in assay [2] is 94.5% (inactive). Moreover, in assay [6] (H69AR cells + 2 uM doxorubicin), the differential viability (reversal) was 14.7% (inactive). For the same molecule, the figures for the inhibition in assay [7] and in assay [8] were -9.05% (inactive) and -3.77% (inactive), respectively.
`CCCc1cn(S(=O)(=O)c2ccc(OC)cc2OC)nc1N`: the viability in assay [1] was 98%; in assay [3], 98% (inactive); in assay [4], 92.8% (inactive); in assay [5], 92.4% (inactive); in assay [6] (setting [9]), 88.7%; in assay [6] (setting [10]) it was 92.4%. Further, the Her2 level in assay [2] was 84.5% (inactive). In assay [6] (H69AR cells + 2 uM doxorubicin), the differential viability (reversal) is 3.72% (inactive). Besides, the inhibition in assay [7] was -7.2% (inactive); in assay [8] it was 0% (inactive).

(Values after PubChem BioAssay.)
